The source made the active and inactive calls. No cut-off for these calls is given here.
What was measured:
Jurkat [1] = test: Cytotoxicity against human Jurkat cells assessed as cell viability at 10 uM measured after 48 hrs by WST-1 assay relative to control; format: functional; conditions: read-out: Activity
Summary of the method: (§1)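 Ten-line human panel (9 cancer, 1 non-cancerous). Cells were seeded at a pre-established optimal density (500–30 × 10³ per well) and settled overnight. Compounds came from 10 mM DMSO stocks and were tested at two concentrations. WST-1 readout followed the manufacturer's protocol at the end of cultivation. Viability is expressed as % of untreated control cells, mean of three independent experiments.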

MOLT-4 [2] = test: Cytotoxicity against human MOLT-4 cells assessed as cell viability at 10 uM measured after 48 hrs by WST-1 assay relative to control; format: functional; conditions: read-out: Activity; summary of the method: as §1
A549 [3] = test: Cytotoxicity against human A549 cells assessed as cell viability at 10 uM measured after 48 hrs by WST-1 assay relative to control; format: functional; conditions: read-out: Activity; summary of the method: as §1
HT-29 [4] = test: Cytotoxicity against human HT-29 cells assessed as cell viability at 10 uM measured after 48 hrs by WST-1 assay relative to control; format: functional; conditions: read-out: Activity; summary of the method: as §1
PANC-1 [5] = test: Cytotoxicity against human PANC-1 cells assessed as cell viability at 10 uM measured after 48 hrs by WST-1 assay relative to control; format: functional; conditions: read-out: Activity; summary of the method: as §1
A2780 [6] = test: Cytotoxicity against human A2780 cells assessed as cell viability at 10 uM measured after 48 hrs by WST-1 assay relative to control; format: functional; conditions: read-out: Activity; summary of the method: as §1
HeLa [7] = test: Cytotoxicity against human HeLa cells assessed as cell viability at 10 uM measured after 48 hrs by WST-1 assay relative to control; format: functional; conditions: read-out: Activity; summary of the method: as §1
MCF7 [8] = test: Cytotoxicity against human MCF7 cells assessed as cell viability at 10 uM measured after 48 hrs by WST-1 assay relative to control; format: functional; conditions: read-out: Activity; summary of the method: as §1
SAOS-2 [9] = test: Cytotoxicity against human SAOS-2 cells assessed as cell viability at 10 uM measured after 48 hrs by WST-1 assay relative to control; format: functional; conditions: read-out: Activity; summary of the method: as §1
[10] = Cytotoxicity against human MRC5 cells assessed as cell viability at 10 uM measured after 48 hrs by WST-1 assay relative to control; format: cell-based; conditions: read-out: Activity; summary of the method: as §1
Jurkat [11] = test: Cytotoxicity against human Jurkat cells assessed as cell viability at 100 uM measured after 48 hrs by WST-1 assay relative to control; format: functional; conditions: read-out: Activity; summary of the method: as §1
MOLT-4 [12] = test: Cytotoxicity against human MOLT-4 cells assessed as cell viability at 100 uM measured after 48 hrs by WST-1 assay relative to control; format: functional; conditions: read-out: Activity; summary of the method: as §1
A549 [13] = test: Cytotoxicity against human A549 cells assessed as cell viability at 100 uM measured after 48 hrs by WST-1 assay relative to control; format: functional; conditions: read-out: Activity; summary of the method: as §1
HT-29 [14] = test: Cytotoxicity against human HT-29 cells assessed as cell viability at 100 uM measured after 48 hrs by WST-1 assay relative to control; format: functional; conditions: read-out: Activity; summary of the method: as §1
PANC-1 [15] = test: Cytotoxicity against human PANC-1 cells assessed as cell viability at 100 uM measured after 48 hrs by WST-1 assay relative to control; format: functional; conditions: read-out: Activity; summary of the method: as §1
A2780 [16] = test: Cytotoxicity against human A2780 cells assessed as cell viability at 100 uM measured after 48 hrs by WST-1 assay relative to control; format: functional; conditions: read-out: Activity; summary of the method: as §1
HeLa [17] = test: Cytotoxicity against human HeLa cells assessed as cell viability at 100 uM measured after 48 hrs by WST-1 assay relative to control; format: functional; conditions: read-out: Activity; summary of the method: as §1
MCF7 [18] = test: Cytotoxicity against human MCF7 cells assessed as cell viability at 100 uM measured after 48 hrs by WST-1 assay relative to control; format: functional; conditions: read-out: Activity; summary of the method: as §1
SAOS-2 [19] = test: Cytotoxicity against human SAOS-2 cells assessed as cell viability at 100 uM measured after 48 hrs by WST-1 assay relative to control; format: functional; conditions: read-out: Activity; summary of the method: as §1
[20] = Cytotoxicity against human MRC5 cells assessed as cell viability at 100 uM measured after 48 hrs by WST-1 assay relative to control; format: cell-based; conditions: read-out: Activity; summary of the method: as §1
HT-29 [21] = test: Cytotoxicity against human HT-29 cells assessed as growth percent at 100 uM by WST-1 assay relative to control; format: functional; conditions: HT-29, read-out: Activity, time 48 hrs
MCF7 [22] = test: Cytotoxicity against human MCF7 cells assessed as growth percent at 100 uM by WST-1 assay relative to control; format: functional; conditions: MCF7, read-out: Activity, time 48 hrs
A549 [23] = test: Cytotoxicity against human A549 cells assessed as reduction in cell viability incubated for 24 hrs by MTT assay; format: functional, cell-based; conditions: A549, 24 h
Summary of the method: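 A-549 cells in DMEM with 10% FBS and 1% penicillin-streptomycin were attached overnight. Compounds were prepared in PBS and serially diluted in DMEM, then incubated 24 h. Viability was read by colorimetric MTT reduction against an untreated control on each plate (100%). IC50 came from four-parameter nonlinear regression of the log concentration-response curve, mean ± SEM. MTC is the highest concentration not differing from control (t-test).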

A549 [24] = test: Cytotoxicity against human A549 cells assessed as maximum tolerated concentration incubated for 24 hrs by MTT assay; format: functional
Summary of the method: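 A-549 cells in DMEM with 10% FBS and 1% penicillin-streptomycin, left to attach overnight. Compounds made up in PBS, serially diluted in DMEM, incubated 24 h, then viability read by MTT reduction against untreated controls on each plate. MTC taken as the highest concentration showing no significant difference from non-treated control (t-test).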

MOLT-4 [25] = test: Radioprotective activity against gamma irradiation-induced apoptosis in human MOLT-4 cells assessed as viable cells at 100 uM pretreated with compound for 1 hr followed by gamma irradiation and measured after 24 hrs by annexinV/propidium iodide staining based flow cytometry (reference value: 40 %); format: functional; conditions: MOLT-4, light or radiation study, time 25 hrs, read-out: Activity
[26] = Toxicity in C57Bl/6 mouse assessed as mouth death at 100 mg/kg, ip measured after 30 days; format: organism-based; conditions: in vivo, 720 h, time 30 day
Summary of the method: (§2)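 Safety in C57Bl/6 mice (27 ± 3 g) given a single 100 mg/kg i.p. injection without irradiation. Deaths, adverse effects and body weight followed over 30 days against an untreated control group. Weight reported as change from day 0.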

[27] = Toxicity in C57Bl/6 mouse assessed as adverse effects at 100 mg/kg, ip measured after 30 days; format: organism-based; conditions: in vivo, 720 h, time 30 day; summary of the method: as §2
[28] = Toxicity in C57Bl/6 mouse assessed as average body weight at 100 mg/kg, ip and measured immediately (reference value: 26.3 +/- 2.4 g); format: organism-based; conditions: in vivo
[29] = Toxicity in C57Bl/6 mouse assessed as average body weight at 100 mg/kg, ip measured after 30 days (reference value: 27 +/ 3.2 g); format: organism-based; conditions: in vivo, 720 h, time 30 day
[30] = Toxicity in C57Bl/6 mouse assessed as change in body weight at 100 mg/kg, ip measured after 30 days (reference value: 103 +/- 12 %); format: organism-based; conditions: in vivo, 720 h, time 30 day
Mus musculus [31] = test: Radioprotective activity in C57Bl/6 mouse assessed as median survival time at 100 mg/kg, ip administered 5 min prior to gamma-irradation at 8.5 Gy and measured after 30 days (reference value: 12 days); format: functional
Mus musculus [32] = test: Radioprotective activity in C57Bl/6 mouse assessed as average body weight at 100 mg/kg, ip administered 5 min prior to gamma-irradation at 8.5 Gy and measured immediately (reference value: 25.4 +/- 2.6 g); format: functional
Mus musculus [33] = test: Radioprotective activity in C57Bl/6 mouse assessed as average body weight at 100 mg/kg, ip administered 5 min prior to gamma-irradation at 8.5 Gy and measured after 30 days; format: functional
Mus musculus [34] = test: Radioprotective activity in C57Bl/6 mouse assessed as body weight gain at 100 mg/kg, ip administered 5 min prior to gamma-irradation at 8.5 Gy measured after 30 days relative to control; format: functional
Mus musculus [35] = test: Radioprotective activity in C57Bl/6 mouse assessed as increase in absolute B-lymphocytes at 100 mg/kg, ip pretreated with compound for 5 min followed by gamma irradiation at 8.5 Gy and measured after 30 days by flow cytometry; format: functional, organism-based
Summary of the method: (§3)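 C57Bl/6 mice receive 100 mg/kg i.p. 5 min before a single 8.5 Gy ⁶⁰Co γ dose. At 7, 12 and 30 days post-irradiation, 100 µl peripheral blood is stained with anti-CD3ε, CD19 and NK1.1 antibodies for 30 min at 4 °C in the dark. Samples are washed twice and analysed by flow cytometry for T, B and NK cells. Mean ± SEM.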

Mus musculus [36] = test: Radioprotective activity in C57Bl/6 mouse assessed as increase in absolute T-lymphocytes at 100 mg/kg, ip pretreated with compound for 5 min followed by gamma irradiation at 8.5 Gy and measured after 30 days by flow cytometry; format: functional, organism-based; summary of the method: as §3
Mus musculus [37] = test: Radioprotective activity in C57Bl/6 mouse assessed as increase in absolute NK population at 100 mg/kg, ip pretreated with compound for 5 min followed by gamma irradiation at 8.5 Gy and measured after 30 days by flow cytometry; format: functional, organism-based; summary of the method: as §3

Compound	viability at 10 µM (Jurkat [1]) [%]	viability at 10 µM (MOLT-4 [2]) [%]	viability at 10 µM (A549 [3]) [%]	viability at 10 µM (HT-29 [4]) [%]	viability at 10 µM (PANC-1 [5]) [%]	viability at 10 µM (A2780 [6]) [%]	viability at 10 µM (HeLa [7]) [%]	viability at 10 µM (MCF7 [8]) [%]	viability at 10 µM (SAOS-2 [9]) [%]	viability at 48 h, 10 µM [10] [%]	viability at 100 µM (Jurkat [11]) [%]	viability at 100 µM (MOLT-4 [12]) [%]	viability at 100 µM (A549 [13]) [%]	viability at 100 µM (HT-29 [14]) [%]	viability at 100 µM (PANC-1 [15]) [%]	viability at 100 µM (A2780 [16]) [%]	viability at 100 µM (HeLa [17]) [%]	viability at 100 µM (MCF7 [18]) [%]	viability at 100 µM (SAOS-2 [19]) [%]	viability at 48 h, 100 µM [20] [%]	also measured
OCCN1CCN(CC(O)COc2cccc3ccccc23)CC1 (stereo not given)	96	98	98	93	102	97	99	103	97	102	76	83	107	53	101	77	129	64	97	78	growth at 100 µM (HT-29 [21]): 53%; growth at 100 µM (MCF7 [22]): 64%; IC50 (A549 [23]): 0.42 mM; MTD (A549 [24]): 0.07 mM; viability at 100 µM (MOLT-4 [25]): 59%
COc1ccccc1OCC(O)CN1CCN(CCO)CC1 (stereo not given)	106	100	91	93	100	100	93	99	106	90	86	76	109	143	115	78	99	95	82	109	IC50 (A549 [23]): 9.27 mM; MTD (A549 [24]): 1.56 mM; viability at 100 µM (MOLT-4 [25]): 59%; Activity [26]: Non-Toxic; Activity [27]: Non-Toxic; Activity [28]: 27.9 g; Activity [29]: 28.5 g; Activity [30]: 102%; MST (Mus musculus [31]): 13 days; Activity (Mus musculus [32]): 26.8 g; Activity (Mus musculus [33]): 27.6 g; Activity (Mus musculus [34]): 102%; Activity (Mus musculus [35]): Active; Activity (Mus musculus [36]): Active; Activity (Mus musculus [37]): Active

Reference: ChEMBL document CHEMBL4706495, “A novel class of small molecule inhibitors with radioprotective properties” (Eur J Med Chem, 2020)
